Measurements collected from several papers.
Each line is one published result; the experiments were not run side by side.
Target: Tyrosine-protein kinase receptor UFO (AXL, Homo sapiens, UniProt P30530)
Sequence (P30530 26-894, as in one of the studies): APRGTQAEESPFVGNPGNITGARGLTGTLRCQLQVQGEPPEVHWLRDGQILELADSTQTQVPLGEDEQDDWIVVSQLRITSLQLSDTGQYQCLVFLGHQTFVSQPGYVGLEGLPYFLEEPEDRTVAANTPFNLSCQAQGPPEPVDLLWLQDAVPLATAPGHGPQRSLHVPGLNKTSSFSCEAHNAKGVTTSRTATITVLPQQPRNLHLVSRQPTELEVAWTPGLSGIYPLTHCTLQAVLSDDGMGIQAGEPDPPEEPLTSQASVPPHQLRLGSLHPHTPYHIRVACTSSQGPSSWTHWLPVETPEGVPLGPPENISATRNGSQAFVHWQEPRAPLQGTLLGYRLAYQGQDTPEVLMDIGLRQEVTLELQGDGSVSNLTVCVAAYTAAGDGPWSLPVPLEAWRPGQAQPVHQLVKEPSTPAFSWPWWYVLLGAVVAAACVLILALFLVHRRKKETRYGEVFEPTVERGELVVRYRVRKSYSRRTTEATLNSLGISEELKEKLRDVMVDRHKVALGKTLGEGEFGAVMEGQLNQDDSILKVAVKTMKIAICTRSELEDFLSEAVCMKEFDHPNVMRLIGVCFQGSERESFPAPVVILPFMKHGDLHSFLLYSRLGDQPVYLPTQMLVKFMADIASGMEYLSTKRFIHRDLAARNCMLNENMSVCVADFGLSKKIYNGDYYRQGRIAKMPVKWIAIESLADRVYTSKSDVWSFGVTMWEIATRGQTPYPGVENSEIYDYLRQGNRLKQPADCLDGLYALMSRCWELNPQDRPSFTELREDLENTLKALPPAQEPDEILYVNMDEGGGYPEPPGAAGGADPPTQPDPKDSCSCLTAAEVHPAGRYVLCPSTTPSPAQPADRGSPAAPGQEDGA

The remaining binding of `C[C@@H]1CN(c2ccc3ncc(-c4ccc5[nH]nc(C6CC6)c5c4)n3n2)C[C@H](C)O1` is reported as 95% (binding; competition with immobilised ligand; 50 nM).
For `CN([C@@H]1CCc2c(CC(=O)O)c3cc(S(C)(=O)=O)ccc3n2C1)S(=O)(=O)c1ccc(F)cc1`, the remaining binding was 100% (cell-free assay; competition with immobilised ligand; 1 µM).
`FC(F)(F)Oc1cccc(-c2cnc3ccc(-c4ccncc4)nn23)c1` gave a remaining binding of 74% (cell-free assay; competition with immobilised ligand; 5 µM).
`C[C@H]1CCN(c2nccc(-c3cnn4ncccc34)n2)C1` has a remaining binding of 49% (binding; 1 µM).
For `Nc1ncc2c(n1)-c1c([nH]c3ccc(C#CC4CC4)cc13)CCCC2`, the remaining binding was 87% (binding; competition with immobilised ligand; 1 µM).
With `N[C@H]1CCN(c2nccc(-c3cnn4ncccc34)n2)C1` the remaining binding was 97% (binding; 1 µM).
With `C[C@H](c1ccc(F)cc1)N(Cc1cccc(C(=O)O)c1)C(=O)c1cnc2ccccc2c1` the remaining binding was 100% (cell-free assay; competition with immobilised ligand; 1 µM).
`CN(C)c1nccc(-c2cnc3ncccn23)n1` gave a remaining binding of 100% (binding; 1 µM).
For `COc1cnc(Nc2cccc(S(N)(=O)=O)c2)nc1N1CCN(c2ccccc2)CC1`, the remaining binding was 68% (binding; competition with immobilised ligand; 1 µM).
For `CCCCN(CCCC)C(=O)CN1C[C@H](c2cc(OC)c3c(c2)OCO3)[C@@H](C(=O)O)[C@@H]1CC(C)(C)CCC`, the remaining binding was 100% (cell-free assay; competition with immobilised ligand; 1 µM).
For `C[C@@H](c1ccc(-n2cnc3c(N)ncnc32)cc1)N1CCc2nn(C)c(Cc3ccccc3)c2C1=O`, the remaining binding was 100% (binding; competition with immobilised ligand; 0.1 µM).
`CO[C@@H](C)c1c(Nc2ccc([C@@H](N(C)C(=O)C3CCS(=O)(=O)CC3)C(F)(F)F)cc2)cnc2cc(Cl)nn12` has a remaining binding of 77% (cell-free assay; competition with immobilised ligand; 1 µM).
With `c1cncc(-c2cccc(Nc3nccc(NC4CCCCC4)n3)c2)c1` the remaining binding was 4% (binding; competition with immobilised ligand; 10 µM).
For `c1cnn2ncc(-c3ccnc(N4CCC45COC5)n3)c2c1`, the remaining binding was 74% (binding; 1 µM).
`CNC(=O)[C@@H]1CC[C@@H](n2c(-c3ccc4cnccc4c3)nc3ccc(C(=O)NCc4cccc(C(N)=O)c4)cc32)C1` has a remaining binding of 99% (binding; competition with immobilised ligand; 1 µM).
With `Cc1nccc(COC(=O)N2C[C@@H]3[C@@H](CNC(=O)c4ccc5[nH]nnc5c4)[C@@H]3C2)n1` the remaining binding was 88% (cell-free assay; competition with immobilised ligand; 1 µM).
With `O=C(c1ccc(Nc2ncc(Cl)c(-c3ccc(Cl)s3)n2)cc1)N1CCC(N2CCCC2)CC1` the remaining binding was 28% (binding; competition with immobilised ligand; 1 µM).
`CN(CCCC(F)(F)F)c1nccc(-c2cnn3ncccc23)n1` has a remaining binding of 75% (binding; 1 µM).
`O=C(NCCCN1CCOCC1)c1ccc(Nc2nccc(-c3cc4ccccc4s3)n2)cc1` has a remaining binding of 38% (binding; competition with immobilised ligand; 1 µM).
`COc1cccc(CNC(=O)c2nc3scc(COCc4ccc(C(=O)O)cc4)c3c(=O)[nH]2)c1` has a remaining binding of 84.2% (cell-free assay; competition with immobilised ligand; 1 µM).
`O=C(NCC1CCOCC1)c1n[nH]cc1NC(=O)c1c(F)cccc1F` has a remaining binding of 91% (binding; competition with immobilised ligand; 1 µM).
For `CCOC(=O)c1cc2cc(-c3cc(C(=O)NCc4ccc(C(=O)O)cc4)nn3C)ccc2[nH]1`, the remaining binding was 89% (cell-free assay; competition with immobilised ligand; 0.1 µM).
For `CN(c1nccc(-c2cnn3ncccc23)n1)C1CC1`, the remaining binding was 78% (binding; 1 µM).
`O=C(NCCCN1CCOCC1)c1ccc(Nc2ncc(Cl)c(-c3ccc(Cl)s3)n2)cc1` gave a remaining binding of 76% (binding; competition with immobilised ligand; 1 µM).
